Laboratory results taken from ChEMBL document CHEMBL1781884, “Design, synthesis, and structure-activity relationship of tropane muscarinic acetylcholine receptor antagonists” (J Med Chem, 2009).

How the values were obtained:
[1] = biological target: T1, Muscarinic acetylcholine receptor M3 (Homo sapiens, UniProt P20309); assay: Antagonist activity against human M3 receptor expressed in CHO cells assessed as inhibition of acetylcholine-induced calcium mobilization by FLIPR; type: functional, cell-based; settings: for Kb: read-out: pA2 (converted)
Mus musculus [2] = assay: Inhibition of methacholine-induced bronchoconstriction in dosed BALB/c mouse assessed as respiratory values at 5 ug, intranasal at 24 hrs; type: functional
Mus musculus [3] = assay: Inhibition of methacholine-induced bronchoconstriction in dosed BALB/c mouse assessed as respiratory values at 50 ug, intranasal at 24 hrs; type: functional
Rattus norvegicus = assay: (§1) Oral bioavailability in rat at 5.8 mg/kg; type: ADME, organism-based; settings: in vivo, BLD = below limit of detection
Outline: (§2)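 Rat oral dosing at 5.8 mg/kg; percent bioavailability determined from plasma levels, individual animal values listed because of variability.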

[4] = Systemic plasma clearance in rat at 2.5 mg/kg, iv; type: ADME, organism-based; parameters: dose 2.5 mg/kg, route intravenous
[5] = biological target: T1, Muscarinic acetylcholine receptor M3; assay: Antagonist activity at human muscarinic M3 receptor in human bronchus assessed as potency against carbachol-induced contraction; type: functional; settings: read-out: pA2 (converted)
Outline: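 Human bronchial strips (primary, secondary or tertiary airways, obtained at autopsy) mounted in organ baths on force-displacement transducers; preincubated 2 h with antagonist, then given increasing carbachol concentrations; potency expressed as pA2.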

[6] = biological target: T1, Muscarinic acetylcholine receptor M3; assay: Displacement of [3H]N-methyl Scopolamine from human muscarinic M3 receptor expressed in CHO cells by scintillation proximity assay; type: cell-based
Outline: (§3)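 Scintillation proximity binding on membranes from CHO cells expressing human M1, M2 or M3 receptor, competing against 0.5 nM [3H]-N-methylscopolamine; Ki reported, mean of two or more independent assays.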

Mus musculus [7] = species on record: Mus musculus; assay: Bronchorelaxant activity in methacholine-induced BALB/c mouse bronchus contraction model assessed as time to 50% loss of maximum protection at 0.5 ug, intranasally; type: functional
Outline: (§4)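 Balb/C mice (n = 4 per group) dosed intranasally (50 μL, 10% DMSO vehicle); challenged 0.25-48 h later with 30 mg/mL methacholine aerosol for 2 min; Penh recorded over next 5 min, as ratio of post-drug to pre-drug Penh; duration taken as time to 50% loss of maximum protection.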

[8] = biological target: T2, Muscarinic acetylcholine receptor M2 (Homo sapiens, UniProt P08172); assay: Displacement of [3H]N-methyl Scopolamine from human muscarinic M2 receptor expressed in CHO cells by scintillation proximity assay; type: cell-based; outline: as §3
T2 sequence (P08172 whole entry): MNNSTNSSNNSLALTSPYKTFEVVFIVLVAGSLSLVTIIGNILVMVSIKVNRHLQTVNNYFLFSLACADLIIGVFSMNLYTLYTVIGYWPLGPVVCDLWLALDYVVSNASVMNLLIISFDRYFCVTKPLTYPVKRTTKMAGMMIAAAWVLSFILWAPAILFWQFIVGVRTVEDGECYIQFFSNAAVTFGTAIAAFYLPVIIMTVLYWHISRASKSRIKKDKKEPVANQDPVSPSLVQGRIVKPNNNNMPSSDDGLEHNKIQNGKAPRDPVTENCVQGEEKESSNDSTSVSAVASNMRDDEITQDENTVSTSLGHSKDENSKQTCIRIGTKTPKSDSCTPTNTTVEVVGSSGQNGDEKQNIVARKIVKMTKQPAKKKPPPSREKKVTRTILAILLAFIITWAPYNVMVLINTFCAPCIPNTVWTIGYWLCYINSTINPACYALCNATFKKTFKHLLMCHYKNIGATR

Mus musculus [9] = assay: Bronchorelaxant activity in intranasally dosed BALB/c mouse bronchus assessed as inhibition of methacholine-induced contraction; type: functional
[10] = biological target: T1, Muscarinic acetylcholine receptor M3; assay: Antagonist activity at human muscarinic M3 receptor in human bronchus assessed as reversal time for 50% of carbachol-induced contraction to return to maximum relaxation at 10 nM; type: functional
Outline: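 Human bronchial strips from primary, secondary or tertiary airways (autopsy) in organ baths on force-displacement transducers; preincubated 2 h with antagonist at 10 nM, then contracted with increasing carbachol. Antagonist then washed out, tissue superfused with carbachol-containing buffer and tension recovery followed over time; value is minutes to 50% reversal of antagonist blockade (Off t50).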

[11] = as §1; type: ADME, organism-based; settings: in vivo; outline: as §2
Mus musculus [12] = species on record: Mus musculus; assay: Bronchorelaxant activity in methacholine-induced BALB/c mouse bronchus contraction model assessed as time to 50% loss of maximum protection at 5 ug, intranasally; type: functional; outline: as §4
[13] = biological target: T3, Muscarinic acetylcholine receptor M1 (Homo sapiens, UniProt P11229); assay: Displacement of [3H]N-methyl Scopolamine from human muscarinic M1 receptor expressed in CHO cells by scintillation proximity assay; type: cell-based; outline: as §3
T3 sequence (P11229 whole entry): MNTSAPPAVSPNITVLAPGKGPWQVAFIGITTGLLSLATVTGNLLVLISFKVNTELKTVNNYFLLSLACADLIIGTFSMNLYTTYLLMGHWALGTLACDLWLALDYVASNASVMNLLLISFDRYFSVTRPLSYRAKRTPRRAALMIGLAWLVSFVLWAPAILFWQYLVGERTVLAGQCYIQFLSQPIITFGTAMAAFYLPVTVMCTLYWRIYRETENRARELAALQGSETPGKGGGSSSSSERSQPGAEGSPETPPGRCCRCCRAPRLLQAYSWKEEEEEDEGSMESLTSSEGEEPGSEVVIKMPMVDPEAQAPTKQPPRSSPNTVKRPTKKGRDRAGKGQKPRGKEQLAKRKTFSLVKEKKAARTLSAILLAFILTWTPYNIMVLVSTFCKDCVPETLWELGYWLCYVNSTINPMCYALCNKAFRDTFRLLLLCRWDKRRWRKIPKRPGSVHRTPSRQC

[14] = Systemic plasma clearance in rat at 2.8 mg/kg, iv; type: ADME, organism-based; parameters: dose 2.8 mg/kg, route intravenous

Structure (SMILES)	IC50 [1]	Kb [1]	also measured
C[N+]1(C)[C@@H]2CC[C@H]1C[C@@H](CC(O)(c1cc(F)cc(F)c1)c1cc(F)cc(F)c1)C2	112 nM		
CN1[C@@H]2CC[C@H]1C[C@@H](CC(C(N)=O)(c1ccccc1)c1ccccc1)C2	< 10 nM	0.1 nM	inhibition (INH) (Mus musculus [2]): >10%
C[N+]1(C)[C@@H]2CCC[C@H]1C[C@H](CC(O)(c1ccccc1)c1ccccc1)C2.[Br-]	< 10 nM	1.58 nM	inhibition (INH) (Mus musculus [2]): 34%
CN1[C@@H]2CC[C@H]1C[C@@H](C(O)(c1ccccc1)c1ccccc1)C2	1500 nM		
Cc1c(F)cccc1C(O)(C[C@H]1C[C@H]2CC[C@@H](C1)[N+]2(C)C)c1cccc(F)c1C	65 nM		
C[N+]1(C)[C@@H]2CC[C@H]1C[C@@H](CC(O)(c1ccc(Cl)cc1)c1ccc(Cl)cc1)C2	74 nM		
CN1[C@@H]2CC[C@H]1C[C@@H](CC(O)(c1cccs1)c1cccs1)C2	< 10 nM	2.51 nM	inhibition (INH) (Mus musculus [3]): >10%
C[N+]1(C)[C@@H]2CC[C@H]1C[C@@H](CC(O)(c1cccc(Cl)c1)c1cccc(Cl)c1)C2	25 nM		
CN1[C@@H]2CC[C@H]1C[C@@H](CCC(O)(c1ccccc1)c1ccccc1)C2	134 nM		
C[N+]1(C)[C@@H]2CC[C@H]1C[C@@H](CC(O)(c1cccs1)c1cccs1)C2.[Br-]	< 10 nM	2.51 nM	inhibition (INH) (Mus musculus [2]): 19%
Cc1ccccc1C(O)(C[C@H]1C[C@H]2CC[C@@H](C1)[N+]2(C)C)c1ccccc1C.[Br-]	10 nM	5.01 nM	inhibition (INH) (Mus musculus [2]): 34%
CN1[C@@H]2CC[C@H]1C[C@@H](CC(C#N)(c1ccccc1)c1ccccc1)C2		0.316 nM	
C[N+]1(C)[C@@H]2CCC[C@H]1C[C@H](C=C(c1cccs1)c1cccs1)C2.[Br-]	< 10 nM	1 nM	inhibition (INH) (Mus musculus [2]): 49%
C[N+]1(C)[C@@H]2CC[C@H]1C[C@@H](CC(O)(c1ccc(F)c(F)c1)c1ccc(F)c(F)c1)C2	290 nM		
CCC(O)(C[C@H]1C[C@H]2CC[C@@H](C1)N2C)c1ccccc1 (some centres not stated)	135 nM		
Cc1ccccc1C(O)(C[C@H]1C[C@H]2CCC[C@@H](C1)[N+]2(C)C)c1ccccc1C	23 nM		

Structure (SMILES)	IC50 [1]	Kb [1]	also measured
C[N+]1(C)[C@@H]2CC[C@H]1C[C@@H](CC(O)(c1ccsc1)c1ccsc1)C2	17 nM		
C[N+]1(C)[C@@H]2CC[C@H]1C[C@@H](CC(O)(c1ccccc1)c1ccccc1)C2.[Br-]			inhibition (INH) (Mus musculus [3]): 62%
Cc1ccc(F)cc1C(O)(C[C@H]1C[C@H]2CC[C@@H](C1)[N+]2(C)C)c1cc(F)ccc1C	37 nM		
C[N+]1(C)[C@@H]2CC[C@H]1C[C@@H](CC(C(N)=O)(c1ccccc1)c1ccccc1)C2.[I-]	< 10 nM	0.126 nM	inhibition (INH) (Mus musculus [2]): 90%
C[N+]1(C)[C@@H]2CC[C@H]1C[C@@H](CC(C#N)(c1ccccc1)c1ccccc1)C2.[Br-]			F (Rattus norvegicus): BLD; clearance [4]: 74 mL/min/kg; Kb [5]: 0.1 nM; Ki [6]: 0.06 nM; Time (Mus musculus [7]): >24 h; Ki [8]: 0.17 nM; ED50 (Mus musculus [9]): 0.01 µg; TIME [10]: 1.42 h
COc1ccccc1C(O)(C[C@H]1C[C@H]2CC[C@@H](C1)[N+]2(C)C)c1ccccc1OC	> 10000 nM		
C[N+]1(C)[C@@H]2CC[C@H]1C[C@@H](CC(CO)(c1ccccc1)c1ccccc1)C2		3.98 nM	
COc1ccc(C(O)(C[C@H]2C[C@H]3CC[C@@H](C2)[N+]3(C)C)c2ccc(OC)cc2)cc1	> 10000 nM		
C[N+]1(C)[C@@H]2CCC[C@H]1C[C@@H](CC(O)(c1cccs1)c1cccs1)C2.[I-]	< 10 nM	2 nM	inhibition (INH) (Mus musculus [2]): 44%
C[N+]1(C)[C@@H]2CC[C@H]1C[C@@H](CC(O)(c1cccc(F)c1)c1cccc(F)c1)C2	11 nM	10 nM	
CN1[C@@H]2CC[C@H]1C[C@@H](CC(O)(c1ccccc1)c1ccccc1)C2	973 nM		inhibition (INH) (Mus musculus [3]): >10%
Cc1ccccc1C(=C[C@H]1C[C@H]2CC[C@@H](C1)[N+]2(C)C)c1ccccc1C.[Br-]	< 10 nM	0.1 nM	inhibition (INH) (Mus musculus [2]): 91%
C[N+]1(C)[C@@H]2CC[C@H]1C[C@@H](C=C(c1ccccc1)c1ccccc1)C2.[Br-]	< 10 nM	5.01 nM	inhibition (INH) (Mus musculus [3]): 76%
Cc1cc(C(O)(C[C@H]2C[C@H]3CC[C@@H](C2)[N+]3(C)C)c2csc(C)c2)cs1	65 nM		
CN1[C@@H]2CC[C@H]1C[C@@H](CC(O)(c1ccccc1)c1ccccn1)C2 (some centres not stated)	19 nM		
C[N+]1(C)[C@@H]2CC[C@H]1C[C@@H](C=C(c1cccs1)c1cccs1)C2.[Br-]	< 10 nM	0.1 nM	bioavailability [11]: 2.4%; Time (Mus musculus [12]): 24 h; Kb [5]: 1 nM; Ki [6]: 0.45 nM; inhibition (INH) (Mus musculus [2]): 72%; Ki [8]: 0.73 nM; Ki [13]: 0.38 nM; clearance [14]: 85 mL/min/kg; ED50 (Mus musculus [9]): 0.2 µg; TIME [10]: 0.983 h
